# Screens (PubChem BioAssay)
# An excerpt weighted towards active compounds, which were near 2% of everything screened.
# GAA850 FXN act: frataxin GAA850 promoter activation; HEK293 lucGAA850 FXN promoter luciferase reporter, 24 h; percent of 10 µM SAHA response; activation, % at 6 µM; 360,000 compounds, 0.56% hits;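 active = activation above the average of all compounds screened plus 3 SD, cutoff fixed separately per campaign, cut at about 7.5% in these data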;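 note: 0% = DMSO wells and 100% = 10 µM SAHA wells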
# APJ antagonist: APJ receptor antagonism; CHO-K1 APJ beta-arrestin complementation, luminescence; 330,000 compounds, 0.32% hits; inhibition, % at 20 µM; AID 2521; P35414;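 active = inhibition above about 40% at 20 µM, limit read from the data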;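 note: cells challenged with 10 nM apelin-13 agonist together with compound; plate controls were apelin-13 plus DMSO wells for no effect and DMSO wells lacking apelin-13 for full effect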
# Target sequence (P35414 whole entry, looked up): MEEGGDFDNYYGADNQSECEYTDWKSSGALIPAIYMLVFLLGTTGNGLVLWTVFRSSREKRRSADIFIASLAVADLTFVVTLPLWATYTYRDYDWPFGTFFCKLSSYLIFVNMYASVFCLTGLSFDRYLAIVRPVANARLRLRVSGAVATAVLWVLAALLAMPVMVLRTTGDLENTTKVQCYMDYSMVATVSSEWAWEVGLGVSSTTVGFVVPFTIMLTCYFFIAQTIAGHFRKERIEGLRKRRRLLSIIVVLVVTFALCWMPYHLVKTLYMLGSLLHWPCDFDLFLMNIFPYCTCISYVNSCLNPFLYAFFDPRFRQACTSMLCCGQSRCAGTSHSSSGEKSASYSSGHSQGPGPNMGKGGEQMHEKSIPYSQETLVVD
# APJ agonist: activates the human apelin receptor APJ. CHO-K1 APJ PathHunter beta-arrestin, luminescence; 0% DMSO wells, 100% apelin. activation, % at 20 µM. 330,000 compounds, 0.11% hits. AID 2520;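 active = activation more than six SD over the plate average, tested at 20 µM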;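 note: 0% = DMSO alone and 100% = apelin-13 at 10 nM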
#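 Assay system – PathHunter CHO-K1 APJ (AGTRL-1) beta-arrestin reporter cells · Compound – one dose, 20 µM compound, 1% DMSO · Timing – compound 90 min 25 °C, reagent 1 h · Measured by – luminescence from split beta-galactosidase complementation, Galacton Star/Emerald II substrate · Measure – beta-arrestin recruitment to APJ as agonist activity, luminescent signal · Benchmarks – DMSO vs Apelin-13 10 nM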
# EBI2 block: blocks human EBI2 receptor beta-arrestin signaling; P32249; EBI2 beta-arrestin recruitment, luminescence, 7a,25-OHC stimulated; inhibition, % at 5 µM; 360,000 compounds, 0.81% hits; in the data active = inhibition above about 38%;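 note: enzyme fragment complementation signal reports receptor beta-arrestin coupling in cells; 0% = agonist plus DMSO wells and 100% = wells without agonist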
# CCR6 antagonist: CCR6 (human) receptor antagonism; CHO-K1 CCR6 PathHunter beta-arrestin, luminescence, CCL20-stimulated; inhibition, % at 20 µM; 340,000 compounds, 0.49% hits; P51684;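 active = compounds whose inhibition of the agonist-driven luminescence signal at 20 µM reaches about 50%, limit read from the data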;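 note: cells stimulated with CCL20 at 14 nM final; plate controls were DMSO with CCL20 for no effect and DMSO without agonist for full effect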
# Target sequence (P51684 whole entry, looked up): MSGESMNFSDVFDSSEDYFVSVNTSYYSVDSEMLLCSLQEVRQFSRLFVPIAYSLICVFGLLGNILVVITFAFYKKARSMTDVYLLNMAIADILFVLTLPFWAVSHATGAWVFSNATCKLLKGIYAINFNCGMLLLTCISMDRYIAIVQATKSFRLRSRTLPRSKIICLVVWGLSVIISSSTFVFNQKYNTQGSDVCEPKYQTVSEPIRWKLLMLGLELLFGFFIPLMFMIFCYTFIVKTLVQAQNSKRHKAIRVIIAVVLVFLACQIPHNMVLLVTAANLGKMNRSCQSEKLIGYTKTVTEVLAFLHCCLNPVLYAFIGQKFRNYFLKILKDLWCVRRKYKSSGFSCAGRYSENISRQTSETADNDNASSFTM
# CXCR6 block: blocks human CXCR6 beta-arrestin recruitment; O00574; inhibition, % at 20 µM; 360,000 compounds, 0.36% hits; AID 602244; CHO-K1 PathHunter CXCR6 beta-arrestin, luminescence; in the data active = inhibition above about 34%, passing the limit was not always enough;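 note: antagonist mode with CXCL16 agonist at 10 nM final; 0% = 10 nM CXCL16 with DMSO and 100% = unstimulated wells without agonist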
# GAA30 counter: activates GAA30 frataxin promoter, counter-screen for GAA850 activators; shares compounds with GAA850 FXN act; HEK293 lucGAA30 FXN promoter luciferase, 24 h; DMSO = 0%, 5 µM ipriflavone = 100%; activation, % at 6 µM; 1,900 compounds, 66% hits; AID 588350;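 active = mean activation above the mean of solvent-only control wells plus 3 SD, cut at about 22% in these data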;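 note: counterscreen of GAA850 promoter hits where activity marks nonselective or luminescence artifacts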
# GAA850 confirm: confirmation of GAA850 frataxin (FXN) promoter activators; shares compounds with GAA850 FXN act; HEK293 lucGAA850 FXN promoter luciferase reporter, 24 h; 100% = activation by SAHA; activation, % at 6 µM; 1,900 compounds, 86% hits;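 active = mean activation above a set limit taken from the primary screen, cut at about 8% in these data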;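 note: 0% = DMSO wells and 100% = 10 µM SAHA wells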
# The depositor's hits bear a star; / = no result given.
SMILES,GAA850 FXN act,APJ antagonist,APJ agonist,EBI2 block,CCR6 antagonist,CXCR6 block,GAA30 counter,GAA850 confirm
c1ccc(COc2ccc(OCCCCN3CCCC3)cc2)cc1,7.6*,11.8,-4.4,-6.1,13.1,-20.0,83.3*,32.7*
Cc1cn(C2CCCO2)c(=O)nc1N (centres undefined),-1.2,/,/,-3.3,1.1,1.3,/,/
c1ccc(Nc2ncnc3c2oc2ccccc23)cc1,2.6,12.8,-1.1,-2.4,11.2,-0.5,/,/
N#Cc1c(N)nc(SCc2ccncc2)c(C#N)c1-c1cccs1,9.9*,2.9,5.5,-0.3,-8.8,-0.9,-8.2,6.1
COc1ccc(-c2cc(-c3cc(C)ccc3O)[nH]n2)cc1,12.9*,-3.6,-5.5,26.6,5.4,4.2,53.5*,45.6*
Nc1nc2c(nnn2C2CC(O)C(CO)O2)c(=O)[nH]1 (centres undefined),/,/,/,7.6,/,-3.6,/,/
CCOC(=O)/C=C/COc1ccccc1[N+](=O)[O-],8.3*,11.7,-3.5,-6.1,-4.3,2.0,89.0*,27.0*
CC(=O)c1sc2nc(-c3cccs3)ccc2c1N,6.0,-9.0,0.1,8.0,5.8,-6.3,/,/
O=C(c1nnsc1S(=O)(=O)c1ccc(Cl)cc1)N1CCOCC1,-12.9,6.8,-1.1,-31.1,3.7,14.7,/,/
COc1cc(NS(=O)(=O)c2ccc(NC(=S)Nc3ccccc3)cc2)nc(OC)n1,-0.7,5.6,9.4,-2.0,-1.8,-7.4,/,/
Clc1ccc2c(c1)-c1ccccc1C1=NCCN12,32.9*,/,/,-7.6,/,-0.5,-0.6,138.6*
O=C1[C@H]2[C@@H](c3ccc(F)cc3)N3C(=O)N(c4cccc(Br)c4)C(=O)[C@@]3(Cc3ccc(Cl)cc3)[C@H]2C(=O)N1C1CCCCC1,-0.1,-5.1,-0.6,3.3,5.4,3.5,/,/
COc1ccc(C(=O)c2sc(Nc3ccccc3)nc2N)cc1,3.9,13.3,-4.9,21.5,16.5,-0.3,/,/
C[C@@H]1CCCCO[C@H](CN(C)S(=O)(=O)c2ccccc2)[C@@H](C)CN([C@H](C)CO)C(=O)c2cc(NC(=O)Cc3ccccc3)ccc2O1,-1.8,/,/,-3.0,/,8.2,/,/
COc1nc(NCCO)nc(Nc2ccccc2F)n1,14.1*,-7.3,-2.9,0.2,-15.8,-4.3,86.3*,24.7*
CCN1C(=O)[C@H]2[C@@H](c3ccc(C)cc3)N3C(=O)N(c4cccc(Cl)c4)C(=O)[C@@]3(CC)[C@H]2C1=O,8.2*,0.2,6.0,-6.2,1.2,-12.9,9.1,7.9*
Cc1ccnc(NC(=O)CNC(=O)COc2ccccc2)c1,7.9*,5.3,-6.9,5.9,-8.7,-3.5,99.9*,40.0*
O=C(NC(=S)NCC1COc2ccccc2O1)c1ccccc1 (centres undefined),-1.9,1.1,-2.6,-7.5,6.9,4.3,/,/
COc1ccc(NCC(=O)Nc2cccc(C(F)(F)F)c2)cc1S(=O)(=O)N1CCOCC1,-2.3,4.1,-1.0,26.5,11.1,-1.8,/,/
C=C1CCN([C@@H](CC(C)C)C(=O)Nc2ccc(OC)cc2)S(=O)(=O)c2ccccc21,14.2*,17.1,0.6,0.1,2.1,4.2,22.2*,10.9*
CCN(C[C@H]1N[C@@](C)(C(=O)OC)[C@H]2C(=O)N(Cc3ccccc3)C(=O)[C@@H]12)C(=O)Nc1ccc(F)cc1,15.3*,4.0,-3.4,-6.3,-13.8,-1.3,25.3*,6.3
Fc1ccccc1Nc1nc2ccccc2n2nnnc12,8.2*,-83.1,2.7,-13.5,-3.1,-17.8,105.7*,42.0*
CC(C(=O)N(C)Cc1cccc(F)c1)N1CCN(S(=O)(=O)c2ccc3c(c2)OCCCO3)CC1 (centres undefined),-0.8,-1.7,5.6,1.6,12.9,-11.6,/,/
COC(=O)CSc1ncnc2c1sc1nc(N3CCOCC3)c3c(c12)CCCC3,1.5,0.7,-0.7,12.0,2.2,2.3,/,/
O=C(/C=C/c1ccccc1[N+](=O)[O-])c1ccccc1Br,9.0*,-19.5,-1.8,-20.3,21.9,5.9,74.7*,42.9*
SMILES,GAA850 FXN act,APJ antagonist,APJ agonist,EBI2 block,CCR6 antagonist,CXCR6 block,GAA30 counter,GAA850 confirm
CC(C)CN(C(=O)COc1ccc(-c2nnco2)cc1)C1CCS(=O)(=O)C1 (centres undefined),0.8,5.4,-2.5,1.7,0.1,-4.2,/,/
Cc1ccc(CNC(=O)c2cc(-c3cc(C)cc(C)c3O)n[nH]2)cc1,0.3,2.5,-1.0,34.5,8.1,-3.8,/,/
Cc1c(CN(C)C)c2c(n1C)C(=O)c1ccc(Br)cc1-2,10.6*,16.9,-4.8,6.0,7.4,1.1,19.6,17.9*
CC1CCCN(c2nc3ccsc3c(=O)s2)C1 (centres undefined),11.2*,3.5,-4.2,-0.5,24.4,-1.8,82.1*,35.2*
C[C@@H]1CCCCO[C@H](CN(C)C(=O)Nc2ccc(F)cc2)[C@@H](C)CN([C@H](C)CO)C(=O)c2cc(N(C)C)ccc2O1,-5.2,/,/,-6.6,/,0.4,/,/
O=C(c1ccccc1)N1CCN(C(=O)N2CCOCC2)CC1,-1.7,2.4,2.5,-1.4,-6.5,-6.4,/,/
N#C/C(=C\c1ccncc1)c1nc2ccccc2[nH]1,8.8*,-37.5,3.0,-5.9,-15.4,-5.1,33.2*,9.3*
CCS(=O)(=O)N1Cc2ccccc2CC1C(=O)Nc1nc(C)cs1 (centres undefined),7.9*,18.9,-0.8,6.8,3.2,9.7,79.5*,33.0*
COC(=O)[C@]1(C)N[C@H](CN(C)C(=O)Nc2ccc(C)cc2)[C@@H]2C(=O)N(Cc3ccccc3)C(=O)[C@@H]21,12.1*,1.0,-1.4,-2.4,0.9,0.7,25.4*,6.7
COc1ccccc1NS(=O)(=O)c1cccc(NC(=O)c2cncc(Br)c2)c1,-0.2,4.4,-3.9,8.7,8.9,-9.1,/,/
CC(C)C[C@@H](CN)NC(=O)c1nc[nH]c1C(=O)N[C@@H](CC(=O)O)C(=O)CNC[C@H](C)NC(=O)c1nc[nH]c1C(=O)N[C@@H](CC(=O)O)C(=O)O,-0.1,/,/,-2.3,8.4,7.2,/,/
COc1ccccc1NC(=O)C(C)OC(=O)C1CCC(C(C)(C)C)CC1 (centres undefined),-0.3,-0.6,-3.3,1.5,7.5,-11.5,/,/
